# ChEMBL document CHEMBL3085728, “Conformational modifications of gB from herpes simplex virus type 1 analyzed by synthetic peptides” (J Med Chem, 2013)
# Active and inactive are the calls of the source. The rule behind the calls is not given here.
# Legend:
# [1] = system: Human alphaherpesvirus 1; experiment: Antiviral activity against Herpes simplex virus type 1 assessed as inhibition of viral entry into African green monkey Vero cells compound co-treated with cells and viral inoculum for 45 mins measured after 48 hrs by plaque formation assay; type: functional, organism-based; settings: Human alphaherpesvirus 1, Vero
# How it was run: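 Cotreatment: Vero cells exposed to peptide (10–200 μM, serum-free DMEM) together with serial dilutions of LacZ HSV-1 inoculum for 45 min at 37 °C. Nonpenetrated virus inactivated by pH 3.0 citrate, then 48 h at 37 °C in DMEM with CMC; X-gal staining, plaques counted. Triplicates; inhibition percentage vs no-peptide control.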
# [2] = system: Vero; experiment: Cytotoxicity against African green monkey Vero cells at 10 to 500 uM after 24 hrs by LDH assay; type: cell-based; settings: chlorocebus sabaeus
# How it was run: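 Vero monolayers exposed to peptides at 10, 50, 100, 200, 250 and 500 μM for 24 h; viability read by lactate dehydrogenase release with a commercial cytotoxicity detection kit, compared against untreated cells.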
# [3] = system: Human alphaherpesvirus 1; experiment: Antiviral activity against Herpes simplex virus type 1 assessed as inhibition of viral entry into African green monkey Vero cells at 100 uM compound preincubated with virus for 45 mins followed by viral titration measured 48 hrs post viral titration by plaque formation assay relative to control; type: functional; settings: Human alphaherpesvirus 1, Vero
# [4] = system: Human alphaherpesvirus 1; experiment: Antiviral activity against Herpes simplex virus type 1 assessed as inhibition of viral entry into African green monkey Vero cells at 20 to 200 uM compound treated post viral titration for 30 mins measured 48 hrs post viral titration by plaque formation assay; type: functional, organism-based
Substance,IC50 [1],Activity [2],inhibition at 100 µM [3],inhibition [4]
H-FARLQFTYNHIQRHVRDMEGR-OH,60 µM,Non-toxic,100%,inactive
H-YNHIQRHVNDMLGRVKKAWEE-OH,,Non-toxic,,
H-YNHIQRHVNDMLGR-OH,,Non-toxic,100%,inactive
